Experimental data reported in paper PMC6172054 (Cancer Science, 2018).
Read-outs that look alike come from different tables or passages of the source.

Legend:
[1] = system: multiple myeloma; conditions: twice weekly carfilzomib monotherapy 20/27 mg/m^2; cited from earlier work
[2] = Plasma pharmacokinetics of carfilzomib after 30-minute intravenous infusion; type: in vivo, human; conditions: for AUClast / T1/2 (terminal elimination half-life): mean ± SD, SD; for Tmax: median (minimum-maximum)
Outline: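 Relapsed/refractory myeloma patients got a 30-min IV infusion of test compound with dexamethasone 40 mg. Plasma was sampled on Days 1 (20 mg/m2) and 15 (70 mg/m2) of Cycle 1: pre-infusion, 5 and 15 min after start, just before end, then 5, 15, 30 min and 1, 2, 4 h post-infusion. Per-patient parameters were summarised as mean ± SD, Tmax as median (min–max).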

[3] = system: multiple myeloma; conditions: twice weekly carfilzomib monotherapy 20/45 or 20/56 mg/m^2; cited from earlier work
[4] = Day 1 of Cycle 1, carfilzomib 20 mg/m^2 iv, N = 6
[5] = Day 15 of Cycle 1, carfilzomib 70 mg/m^2 iv, N = 5

AUClast [2, 4]: 355 ± 120 ng·h/mL
T1/2 (terminal elimination half-life) [2, 4]: 41 ± 15.1 min
Tmax [2, 4]: 0.575 (0.250‐0.617) h
AUClast [2, 5]: 1250 ± 285 ng·h/mL
T1/2 (terminal elimination half-life) [2, 5]: 54 ± 4.44 min
Tmax [2, 5]: 0.467 (0.250‐0.617) h
Compound: CC(C)C[C@H](NC(=O)[C@H](CCc1ccccc1)NC(=O)CN1CCOCC1)C(=O)N[C@@H](Cc1ccccc1)C(=O)N[C@@H](CC(C)C)C(=O)[C@@]1(C)CO1 [carfilzomib]
ORR [1]: 22.5%
ORR [3]: 57.1%
